# Only some compounds are listed: those with a hit (about 12% of all), similar ones and a draw of the others.
# CHOP inh: inhibitors of CHOP promoter induction, primary screen, cell-based, unfolded protein response, luciferase reporter. CHO-K1 CHOP-promoter luciferase, tunicamycin-induced, 15-18 h. inhibition, % at 10 µM. 3.8% of 220,000 active. AID 2732, 2010;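 active means compounds that reduced the stress-induced luciferase reporter signal by more than about 70% of percent inhibition, limit read from the data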
# PKD1 inh: inhibitors of human PKD1 kinase, biochemical, fluorescence polarization. Serine/threonine-protein kinase D1 (Homo sapiens), Q15139. PKD1 kinase fluorescence polarization assay. inhibition, % (no concentration beside the values). 0.056% of 200,000 active. AID 797, 2007
# Arbovirus inh: antivirals against arbovirus infection, primary screen, cell-based, full library, 10K replicate subset | 0.37% of 200,000 active | AID 1251, 2008 | arbovirus infection cell-based antiviral screen | inhibition, % at 10 µM; in the data active means inhibition above about 30%
# L major viab: Leishmania major promastigote growth inhibition, primary screen | Leishmania major promastigotes, resazurin fluorescence viability | inhibition, % at 10 µM | 9% of 200,000 active;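 further: promastigotes grown with compound for 44 hours at 28 °C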
# Wee1 stabilizer: Wee1 degradation inhibitors, primary screen, cell-based, HeLa, Wee1K328M-luciferase, luminescence | Wee1-like protein kinase (Homo sapiens), P30291 | AID 1321, 2008 | 1.2% of 220,000 active | reporter increase, % at 5 µM | HeLa Luc-Wee1K328M stability; 100% = proteasome inhibitor MG132 effect;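 active means activation above the mean of all tested compounds plus 3 SD, set per screening run, cut at about 8.8% in these data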;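 further: cells exposed to compound for 20 h before luminescence read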
# Rad51 HR inh: human RAD51 strand exchange inhibitors, primary screen, biochemical, fluorescence; AID 1385, 2008; inhibition, % at 10 µM; hRad51 DNA strand exchange, fluorescence dequenching; 0.085% of 200,000 active;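 active means inhibition above 40% at the single screening dose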
#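 System: hRad51 filaments on single-stranded DNA; reagent: Fluorescein- and BHQ1-tagged 47-mer duplex; compound dosing: one concentration, 10 µM final; timing: filaments 15 min 37 °C, then compound 30 min; measured by: fluorescein emission 520 nm, excitation 485 nm; benchmarks: per-plate controls and blanks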
# Numbers stand for hits; . = inactive; / = no result shown. Unless noted, no stated cut-off is given here; in the data, active means inhibition above about 50%; inactive means the rest.
SMILES,CHOP inh,PKD1 inh,Arbovirus inh,L major viab,Wee1 stabilizer,Rad51 HR inh
COc1cc(C#N)c(NC(=O)CN2CCC(C(N)=O)CC2)cc1OC,.,.,.,.,.,/
Cc1cc2oc(=O)cc(CN3CCN(S(=O)(=O)c4ccc5c(c4)OCCO5)CC3)c2cc1C,.,.,.,.,.,.
COc1ccccc1Nc1nc(-c2sc(NC(=O)C(C)(C)C)nc2C)cs1,.,.,.,99.7,.,.
COc1ccc(-n2c(C)nc3c(cnn3-c3ccc(Cl)cc3)c2=O)cc1,83,.,.,.,.,.
O=C(NCc1cccnc1)C(=O)NCC(c1ccco1)N1CCN(c2ccc(F)cc2)CC1 (stereo unspecified),.,.,.,.,.,.
Cc1cc(SCC(=O)N(C)C2CCS(=O)(=O)C2)nc2c(C)cccc12 (stereo unspecified),.,.,.,.,.,.
Cc1cc(C(F)(F)F)c(C#N)c(SCC(=O)Nc2nc3ccccc3s2)n1,.,.,.,.,.,.
COc1cc(-c2nnc(SCc3c(F)cccc3Cl)o2)cc(OC)c1OC,.,.,.,81.7,.,.
COC(=O)[C@@]1(Cc2ccccc2)[C@H]2c3cc(C(=O)N4CCCC4)n(Cc4ccsc4Br)c3C[C@H]2CN1C(=O)c1ccccc1,.,.,.,54.1,.,.
Cc1cc(NC(=O)COC(=O)c2ccccc2[N+](=O)[O-])no1,.,.,.,.,.,.
c1ccc(-c2nnc(N3CCN(c4ccccn4)CC3)c3ccccc23)cc1,.,.,.,.,.,.
CCc1ccc(C2=NN(CCC(=O)NCc3cccs3)C(=O)CC2)cc1,.,.,.,.,.,.
CC(C)CC(=O)NC(NC(=S)Nc1sc2c(c1C#N)CCCC2)C(Cl)(Cl)Cl (stereo unspecified),78.5,.,.,.,.,.
CCCCN(CCCC)C(=S)N/N=C/c1c(C)[nH]n(-c2ccccc2)c1=O,.,.,.,96,.,.
O=C(Nc1nc(-c2ccc(Cl)s2)cs1)c1cccs1,.,.,.,.,.,.
CC(C)c1cc(C(=O)OCC(=O)NC(=O)NCc2ccco2)c(O)c(C(C)C)c1,102,.,.,.,.,.
CCOc1ccc2oc(C(=O)OCC(=O)NC3CC3)c(C)c2c1,.,.,.,.,.,.
CC(=O)C1C(c2cccc(F)c2)c2c(n[nH]c2C)CC1(C)O (stereo unspecified),.,/,/,/,.,/
O=c1[nH]c(CN(CCO)CCO)nc2c1C1(CCCCC1)Cc1ccccc1-2,.,.,.,.,.,.
COc1ccc(C2NC(=O)c3sc4nc(C)c(C(C)=O)c(-c5ccc(Cl)cc5)c4c3N2)cc1 (stereo unspecified),.,.,.,.,.,.
O=C(Cc1ccc(Cl)cc1)Nc1ccc(NC(=O)c2cccs2)cc1,.,.,.,.,9.7,.
CCN(CC)CCNC(=S)NC(=O)c1cn(-c2ccccc2)nc1-c1ccc(OC)cc1,.,.,.,91,.,.
COC(=O)c1cc2c(-c3ccccc3)cc3ccccn3c-2c1C(=O)OC,.,.,.,88,.,.
CC1(C)SC(=S)N(/N=C/c2ccc(O)cc2)C1N(O)C(=O)Nc1ccc([N+](=O)[O-])cc1 (stereo unspecified),.,.,.,.,.,.
C/C(=N/NS(=O)(=O)c1ccccc1)c1ccc(NC(=O)C2CC2)cc1,.,.,.,.,.,.
SMILES,CHOP inh,PKD1 inh,Arbovirus inh,L major viab,Wee1 stabilizer,Rad51 HR inh
CCC1(C)Cc2ccccc2-c2nc(-c3ccccc3)oc(=O)c21 (stereo unspecified),80,.,.,.,.,.
O=C(Cn1cnc2ccccc2c1=O)Nc1nnc(SCc2ccccc2)s1,.,.,.,.,.,.
O=C(NC(CO)Cc1ccc([N+](=O)[O-])cc1)C(Cl)Cl (stereo unspecified),.,.,.,63,.,.
Cc1cc2nc(-c3ccc(SCc4ccc(C(=O)O)cc4)nc3)[nH]c2cc1C,.,.,.,.,.,.
CCCn1c(SCC(=O)NCc2ccc(OC)cc2)n[nH]c1=O,.,.,.,.,.,.
Cc1occc1-c1nnc(SCC(=O)Nc2nc(-c3ccccc3)cs2)o1,72,.,.,.,.,.
CC(C)Sc1nc2c(cnn2-c2ccccc2)c(=O)[nH]1,72,.,.,.,.,.
O=C(O)c1cccc(N2C(=O)/C(=C/c3ccc(SCc4ccc(Cl)cc4)o3)SC2=S)c1,75.2,.,.,.,12.2,.
Cc1ccccc1/C=c1\s/c(=C\C(=O)C(C)(C)C)[nH]c1=O,82,.,.,.,.,.
